In ChEMBL document CHEMBL1156308 (J Med Chem, 2010):

How the values were obtained:
[1] = Plasma protein binding in baboon; assay type: ADME, cell-free; conditions: papio hamadryas, read-out: PPB (converted)
In short: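 [11C]-labelled drug was incubated 10 min at room temperature in pooled plasma from at least 4 baboons. Total radioactivity was counted, then the sample was ultrafiltered by centrifugation (10 min) and the filtrate counted. Result is expressed as % free fraction in plasma.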

[2] = Biodistribution in iv dosed monkey brain after 6 hrs; assay type: ADME, organism-based, Macaca mulatta; conditions: rhesus monkey, read-out: Drug uptake

Compound	fraction unbound [1]	concentration at 6 h [2]
CO[C@H]1/C=C/O[C@@]2(C)Oc3c(C)c(O)c4c(O)c(c(/C=N/N5CCN(C)CC5)c(O)c4c3C2=O)NC(=O)/C(C)=C\C=C\[C@H](C)[C@H](O)[C@@H](C)[C@@H](O)[C@@H](C)[C@H](OC(C)=O)[C@@H]1C [RIFAMPIN]	0.727	
CO[C@H]1/C=C/O[C@@]2(C)Oc3c(C)c(O)c4cc(c(/C=N/N5CCN([14CH3])CC5)c(O)c4c3C2=O)NC(=O)/C(C)=C\C=C\C(C)[C@H](O)[C@@H](C)[C@@H](O)[C@@H](C)[C@H](OC(C)=O)[C@@H]1C (some centres not stated)		870 ng/g
